From ChEMBL document CHEMBL1649552 (2009) come the findings set out here.

Molecules are shown by their SMILES. ≈ marks a conversion by molar mass, not a printed value.

Holding throughout (format): functional
The subject of assay [1] is Staphylococcus aureus. The assay is described as follows: Antibacterial activity against methicillin-resistant Staphylococcus aureus assessed as susceptible isolates by CLSI M100-S17 method.
Assay [2] relates to Staphylococcus epidermidis. Put plainly: Antibacterial activity against methicillin-susceptible Staphylococcus epidermidis by CLSI M100-S17 method.
Assay [3] deals with Streptococcus pneumoniae. The assay is described as follows: Antibacterial activity against Streptococcus pneumoniae by CLSI M100-S17 method.
The subject of assay [4] is Enterococcus faecalis. Put plainly: Antibacterial activity against Enterococcus faecalis assessed as susceptible isolates by CLSI M100-S17 method.
Assay [5] relates to Staphylococcus aureus. Put plainly: Antibacterial activity against methicillin-resistant Staphylococcus aureus assessed as resistant isolates by CLSI M100-S17 method.
Assay [6] concerns Staphylococcus aureus. Put plainly: Antibacterial activity against methicillin-susceptible Staphylococcus aureus assessed as susceptible isolates by CLSI M100-S17 method.
Assay [7] has as its system Staphylococcus aureus. The assay is described as follows: Antibacterial activity against methicillin-susceptible Staphylococcus aureus assessed as intermediate isolates by CLSI M100-S17 method.
The test system of assay [8] is Streptococcus pyogenes. The assay is described as follows: Antibacterial activity against Streptococcus pyogenes assessed as susceptible isolates by CLSI M100-S17 method. The method in brief:
(§1)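 CLSI broth microdilution on clinical isolates, using frozen in-house-prepared panels of test and comparator agents. MICs were read after 20 to 24 h incubation at 35°C in ambient air. Susceptible/intermediate categories were assigned by CLSI M100-S17 guidelines.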

In assay [9] the test system is Staphylococcus epidermidis. Put plainly: Antibacterial activity against methicillin-susceptible Staphylococcus epidermidis assessed as intermediate isolates by CLSI M100-S17 method.
Assay [10] concerns Staphylococcus epidermidis. Put plainly: Antibacterial activity against methicillin-susceptible Staphylococcus epidermidis assessed as resistant isolates by CLSI M100-S17 method.
For assay [11], the system named is Streptococcus pyogenes. Put plainly: Antibacterial activity against Streptococcus pyogenes by CLSI M100-S17 method.
Assay [12] has as its system Streptococcus agalactiae. Put plainly: Antibacterial activity against Streptococcus agalactiae by CLSI M100-S17 method.
The test system of assay [13] is Staphylococcus epidermidis. The assay is described as follows: Antibacterial activity against methicillin-resistant Staphylococcus epidermidis assessed as susceptible isolates by CLSI M100-S17 method.
The test system of assay [14] is Enterococcus faecium. The assay is described as follows: Antibacterial activity against Enterococcus faecium by CLSI M100-S17 method.
Assay [15] deals with Streptococcus pneumoniae. Put plainly: Antibacterial activity against Streptococcus pneumoniae assessed as susceptible isolates by CLSI M100-S17 method. Put shortly:
as §1

Assay [16] relates to Enterococcus faecium. Put plainly: Antibacterial activity against Enterococcus faecium assessed as intermediate isolates by CLSI M100-S17 method.
Assay [17] deals with Enterococcus faecalis. The assay is described as follows: Antibacterial activity against Enterococcus faecalis assessed as intermediate isolates by CLSI M100-S17 method.
In assay [18] the test system is Staphylococcus aureus. The assay is described as follows: Antibacterial activity against methicillin-resistant Staphylococcus aureus assessed as intermediate isolates by CLSI M100-S17 method.
In assay [19] the test system is Staphylococcus epidermidis. The assay is described as follows: Antibacterial activity against methicillin-susceptible Staphylococcus epidermidis assessed as susceptible isolates by CLSI M100-S17 method.
Assay [20] relates to Staphylococcus aureus. Put plainly: Antibacterial activity against methicillin-susceptible Staphylococcus aureus by CLSI M100-S17 method.
The subject of assay [21] is Staphylococcus aureus. Put plainly: Antibacterial activity against methicillin-resistant Staphylococcus aureus by CLSI M100-S17 method.
Assay [22] relates to Enterococcus faecalis. The assay is described as follows: Antibacterial activity against Enterococcus faecalis by CLSI M100-S17 method.
The test system of assay [23] is Staphylococcus epidermidis. Put plainly: Antibacterial activity against methicillin-resistant Staphylococcus epidermidis assessed as intermediate isolates by CLSI M100-S17 method.
In assay [24] the test system is Staphylococcus aureus. The assay is described as follows: Antibacterial activity against methicillin-susceptible Staphylococcus aureus assessed as resistant isolates by CLSI M100-S17 method.
Assay [25] relates to Enterococcus faecalis. The assay is described as follows: Antibacterial activity against Enterococcus faecalis assessed as resistant isolates by CLSI M100-S17 method.
Assay [26] has as its system Staphylococcus epidermidis. Put plainly: Antibacterial activity against methicillin-resistant Staphylococcus epidermidis by CLSI M100-S17 method.
In assay [27] the test system is Enterococcus faecium. The assay is described as follows: Antibacterial activity against Enterococcus faecium assessed as susceptible isolates by CLSI M100-S17 method.
Assay [28] relates to Staphylococcus epidermidis. The assay is described as follows: Antibacterial activity against methicillin-resistant Staphylococcus epidermidis assessed as resistant isolates by CLSI M100-S17 method.
For assay [29], the system named is Streptococcus pneumoniae. Put plainly: Antibacterial activity against Streptococcus pneumoniae assessed as resistant isolates by CLSI M100-S17 method. The method in brief:
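Clinical isolates were tested by CLSI broth microdilution in frozen, in-house-prepared 96-well panels of the test agent and comparator agents. MICs were read and classed as susceptible, intermediate or resistant using CLSI M100-S17 breakpoints. The value is the share of isolates in each category.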

Assay [30] concerns Streptococcus pneumoniae. The assay is described as follows: Antibacterial activity against Streptococcus pneumoniae assessed as intermediate isolates by CLSI M100-S17 method. Put shortly:
as §1

Consider `CN[C@H](CC(C)C)C(=O)N[C@H]1C(=O)N[C@@H](CC(N)=O)C(=O)N[C@H]2C(=O)N[C@H]3C(=O)N[C@H](C(=O)N[C@H](C(=O)O)c4cc(O)cc(O)c4-c4cc3ccc4O)[C@H](O)c3ccc(c(Cl)c3)Oc3cc2cc(c3O[C@@H]2O[C@H](CO)[C@@H](O)[C@H](O)[C@H]2O[C@H]2C[C@](C)(N)[C@H](O)[C@H](C)O2)Oc2ccc(cc2Cl)[C@H]1O` [VANCOMYCIN], for which the Activity worked out at 100% in [1]; 100% in assay [4]; 0% in [5]; 100% in assay [6]; 0% in assay [7]; 100% in [8]. The Activity in assay [9] is recorded as 0%; in [10] it was 0%; in assay [13], 100%; in assay [15], 100%; in assay [16] it was 0%; in assay [17], 0%. Also, the Activity was 0% in [18]; 100% in [19]; 0% in assay [23]; 0% in [24]; 0% in [25]; 87.9% in assay [27]. Besides, the Activity in assay [28] came to 0%. In addition, the MIC90 (usually an inhibitory concentration at the 90% level, which refers to growth in some studies and to a panel of isolates in others) was 2 µg/mL (≈ 1.38 µM) in [2]; 0.25 µg/mL (≈ 0.173 µM) in [3]; 0.5 µg/mL (≈ 0.345 µM) in assay [11]; 0.25 µg/mL (≈ 0.173 µM) in assay [12]; > 32 µg/mL in [14]; 1 µg/mL (≈ 0.69 µM) in [20]. For the same molecule, the MIC90 in assay [21] was found to be 1 µg/mL (≈ 0.69 µM); in assay [22], 2 µg/mL (≈ 1.38 µM); in [26], 2 µg/mL (≈ 1.38 µM). Also, the MIC50 (as a rule, an inhibitory concentration at the 50% level, which refers to growth in some studies and to a panel of isolates in others) is ≤ 0.25 µg/mL in [3]; 0.5 µg/mL (≈ 0.345 µM) in assay [11]; ≤ 0.25 µg/mL in assay [12]; 0.5 µg/mL (≈ 0.345 µM) in assay [14]; 1 µg/mL (≈ 0.69 µM) in assay [20]; 1 µg/mL (≈ 0.69 µM) in assay [21]. The MIC50 in assay [22] turned out to be 1 µg/mL (≈ 0.69 µM).

Consider `C[C@H]1COc2c(N3CCN(C)CC3)c(F)cc3c(=O)c(C(=O)O)cn1c23.C[C@H]1COc2c(N3CCN(C)CC3)c(F)cc3c(=O)c(C(=O)O)cn1c23.O` [LEVOFLOXACIN], for which the MIC50 in assay [3] was 0.5 µg/mL. The same molecule returned an MIC90 in assay [3] of 1 µg/mL. The Activity came to 0.6% in assay [29], 99.4% in assay [15] and 0% in assay [30].
